Wnt act: Wnt/beta-catenin pathway activation. Wnt/beta-catenin reporter cell assay, activator, plate reader. activation, % at 9.35 µM. 300,000 tested, 1.2% active. AID 743398; in the data active = activation above about 30%, passing the limit was not always enough;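 note: 0% = neutral control wells and 100% = positive control wells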
Casp6 inh: blocks human caspase-6 cleavage activity | 350,000 tested, 0.53% active | inhibition, % at 12.5 µM | purified caspase-6, Z-VEID-R110 cleavage fluorescence | P55212 | AID 686996;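 active = mean inhibition across replicates at least about 35%, with every replicate also reaching that limit, limit read from the data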;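 note: 0% = median of neutral control wells and 100% = no fluorescence left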
Target sequence (P55212 24-179 limits assumed): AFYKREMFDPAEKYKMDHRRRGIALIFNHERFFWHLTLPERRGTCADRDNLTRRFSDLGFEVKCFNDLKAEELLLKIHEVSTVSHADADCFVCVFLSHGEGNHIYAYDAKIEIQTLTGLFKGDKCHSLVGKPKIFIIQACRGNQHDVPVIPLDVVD
Target sequence (P55212 194-293 limits assumed): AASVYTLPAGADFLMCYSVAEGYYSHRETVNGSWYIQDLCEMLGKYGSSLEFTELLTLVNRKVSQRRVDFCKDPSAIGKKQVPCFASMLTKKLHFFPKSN
XiGFP reactiv: X-chromosome reactivation activator | XiGFP mouse fibroblasts, % GFP-positive cells imaging, 3 d; cells co-treated with 5-aza-dC sensitizer; scaled so ellipticine positive control = 100% | activation, % at 7.58 µM | 360,000 tested, 0.055% active;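 active = mean normalized replicate activation at least 10% and every replicate at or above 10%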;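 note: 0% = median of on-plate neutral control wells and 100% = ellipticine 6 µM median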
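material = 68-5-11 XiGFP fibroblast line | medium = DMEM plus 5-aza-dC sensitizer | schedule = 3 days compound exposure | benchmarks = positive control ellipticine, 6 µM final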
NSD2 HMT inh: NSD2 (human) methyltransferase inhibition; O96028; inhibition, % at 12.5 µM; AID 743445; 310,000 tested, 0.54% active; NSD2 peptide methylation, AlphaScreen, 120 min; in the data active = inhibition above about 50%
MITF TRPM1 HTS: increases MITF-driven TRPM1 promoter luciferase signal. activation, % at 12.5 µM. 300,000 tested, 0.75% active. AID 588334. SK-MEL-5 TRPM1-promoter luciferase, 24 h; % of positive control, neutral wells = 0;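 active = mean activation of at least 80% with every replicate also reaching 80%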;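 note: 0% = neutral control wells and 100% = parthenolide positive control wells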
esBAF inh: inhibitors of esBAF chromatin remodeling in mouse ES cells | Bmi1-luciferase knock-in reporter, 24 h; 100% = twice the neutral-well signal | reporter increase, % at 12.5 µM | 350,000 tested, 2% active; in the data active = activation above about 40%;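 note: 0% = median of the plate's neutral control wells and 100% = double that signal; a rise in the Bmi1 reporter signal indicates esBAF inhibition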
* hit, by the source's call; · = no result shown. This is a sample that favours compounds with a hit; in the whole collection about 3% have one here.

SMILES | Wnt act | Casp6 inh | XiGFP reactiv | NSD2 HMT inh | MITF TRPM1 HTS | esBAF inh
CCOC(=O)/C(C#N)=C/c1ccc(-c2ccsc2C(=O)OC)o1 | -3 | · | · | -1 | · | 54*
COCC(=O)Nc1ccc2c(c1)C(=O)N(C)C[C@@H](OC)[C@H](C)CN(C(=O)c1ccccc1F)[C@@H](C)CO2 | · | 0 | 0 | · | · | -5
O=C1C(C=NCCCn2ccnc2)=C(O)c2ccccc21 | -3 | · | · | -3 | -5 | 53*
CCCNC(=O)C[C@@H]1CC[C@@H]2[C@@H](COc3ccc(NC(=O)c4cccc(C(F)(F)F)c4)cc3C(=O)N2C)O1 | · | 2 | 0 | · | · | 1
COc1ccc(OCC(=O)Nc2ccc3c(c2)CCC3)cc1 | 4 | 0 | 0 | -3 | 1 | 0
Clc1ccc(-c2ccc(SCc3ccccn3)nn2)cc1 | 36* | · | · | 1 | 116* | 51*
CSc1nsc(SCC(=O)Nc2ccc(NC(C)=O)cc2)n1 | 2 | 1 | 1 | -4 | 13 | 12
O=C(C1CC1)N1C[C@@H]2N[C@H](C1)C2c1ccc(-c2ccccc2F)cc1 (stereo partly drawn) | · | 0 | 0 | · | · | ·
O=C(C1CC1)N1CC[C@@H]2[C@H](CO)Nc3ccc(Br)cc3[C@@H]21 | · | -1 | 0 | · | · | 58*
COC(=O)c1sc(NC(=O)c2oc3ccccc3c2C)nc1C | · | · | · | 0 | 18 | 60*
CNC(=O)C[C@H]1CC[C@@H]2[C@H](COC[C@H](O)CN2Cc2ccc(Cl)c(Cl)c2)O1 | · | -2 | 0 | · | · | 0
Cc1ccc(NC(=O)c2ccccc2Cl)c(Cl)c1 | 2 | · | · | -8 | 86* | 39
Cc1cc(C(=O)N/N=C/c2cc(Br)c(Br)o2)n[nH]1 | 0 | 54* | 0 | 16 | 51 | 23
O=C(Nc1ccccc1)NC1CCCCC1 | · | · | · | -1 | 26 | 46*
CC(CNC(=O)Cn1cnc2c(NCc3ccccc3)ncnc21)c1ccccc1 (stereo not drawn) | -4 | -1 | 0 | · | 14 | -5
COc1ccc(OC)c(NC(=O)NCCc2cccc(Cl)c2)c1 | 60* | -1 | 0 | -1 | -4 | ·
Nc1ccc(C(=O)N/N=C/c2cn(Cc3ccc(F)cc3)c3ccccc23)cc1 | 0 | 73* | 0 | -1 | 14 | 12
CCCC#Cc1ccc2c(c1)O[C@@H](CN(C)Cc1ccncc1)[C@H](C)CN([C@@H](C)CO)S2(=O)=O | · | 1 | -1 | · | · | 2
COc1cccc(Nc2nc(-c3ccc(O)cc3)cs2)c1 | · | · | · | 2 | 90* | 36
CN(C)C(=O)C[C@H]1CC[C@H]2[C@H](COc3ccc(NC(=O)C4CCOCC4)cc3C(=O)N2C)O1 | · | 1 | 0 | · | · | 1
CCc1ccc(OCC(=O)NNC(=S)NC(=O)C2CCCCC2)c(Br)c1 | 1 | 7 | 0 | 1 | 7 | ·
COc1ccc(CN(C)C[C@@H]2OCCCC[C@@H](C)Oc3ccc(NS(=O)(=O)c4c(C)noc4C)cc3C(=O)N([C@@H](C)CO)C[C@@H]2C)cc1 | · | 2 | -1 | · | · | ·
CCOc1ccc(Nc2ccc(N)c(S(=O)(=O)O)c2)cc1 | -3 | 92* | 0 | · | -5 | ·
O=C(C[C@H]1C[C@@H]2c3cc(NC(=O)NC4CCCC4)ccc3O[C@@H]2[C@H](CO)O1)NCc1ccccc1 | · | -2 | 0 | · | · | 4
O=C(CC1CCCCC1)Nc1nc2ccccc2s1 | 26 | 5 | 0 | 2 | 63 | ·
SMILES | Wnt act | Casp6 inh | XiGFP reactiv | NSD2 HMT inh | MITF TRPM1 HTS | esBAF inh
CCNC(=O)COC(=O)c1ccc(-c2nc3ccccc3s2)s1 | 3 | 1 | 0 | 2 | 21 | ·
CO[C@H]1CN(C)C(=O)c2ccc(NC(=O)C3CC3)cc2OC[C@@H](C)N(C(=O)Cc2ccccn2)C[C@@H]1C | · | 1 | -1 | · | · | -1
CNc1nc(-c2ccc3c(c2)CCN3C(=O)c2ccc(F)cc2)cs1 | -4 | · | 0 | 1 | 33 | 52*
c1ccc(-c2nc3c4ccccc4ccn3c2CN2CCOCC2)cc1 | 49* | 1 | 0 | -53 | 9 | 34
COc1ccccc1-c1noc(-c2ccco2)n1 | -2 | · | · | 1 | 90* | 21
CCOC(=O)c1sc(=NC(=O)CCSc2ccccc2)n(C)c1C | 26 | 0 | 0 | -5 | 114* | ·
CC1=NN(c2ccccc2)C(=O)/C1=C/C=C/c1ccccc1 | 1 | · | 1 | 7 | -71 | ·
CN(C)CCNC(=O)c1cccc(S(=O)(=O)Nc2ccccc2F)c1 | -1 | 49* | 0 | -1 | -7 | ·
Cc1noc(C)c1S(=O)(=O)Nc1ccc2c(c1)C(=O)N([C@H](C)CO)C[C@H](C)[C@H](CN(C)C(=O)CCCN(C)C)OCCCC[C@H](C)O2 | · | · | 0 | · | · | -1
CN(C)c1cccc(C(=O)Nc2nc3ccccc3[nH]2)c1 | -5 | -2 | 0 | 3 | 10 | -44
O=C(c1ccccc1)N1N=C(C(F)(F)F)CC1(O)c1ccccc1 (stereo not drawn) | -1 | -1 | 0 | -2 | -13 | -3
CN(C)/C=C(\C#N)C(=O)Nc1ccc(F)c(Cl)c1 | 37* | 2 | 0 | -2 | · | ·
Cc1ccc(C(=O)Nc2ccc3c(c2)OCO3)cc1Cl | 46* | 0 | 0 | -1 | 87* | 39
O=C(Nc1ccc(Cl)cc1)c1ccco1 | 45* | -4 | 0 | -1 | 45 | 37
Cc1noc(C)c1NC(=O)Nc1ccc2c(c1)C(=O)N([C@@H](C)CO)C[C@@H](C)[C@@H](CN(C)C(=O)Nc1ccc(C(F)(F)F)cc1)OCCCC[C@@H](C)O2 | · | -2 | 0 | · | · | -6
CCN1C(=O)/C(=C/c2ccc(N3CCCC3)cc2)NC1=S | 16 | · | 2 | -8 | 49 | 49*
CCN(CC)c1ccc(/C=C2\SC(N)=NC2=O)cc1 | 0 | 2 | 0 | 1 | 32 | 49*
O=[N+]([O-])c1ccc(CSc2nc3ccccc3o2)cc1 | 25 | · | · | 2 | 97* | ·
Cc1ccc(Oc2ccc(/C=N/O)cn2)cc1 | 5 | · | · | -3 | · | 48*
O=C(O)c1cccc(Nc2nc(N3CCOCC3)nc(N3CCOCC3)n2)c1 | -5 | · | · | 0 | -11 | -11
CC1=C(C(=O)N(C)C)CC(CC(=O)NC2CCCC2)C(=O)N1CCC1=CCCCC1 (stereo not drawn) | 8 | 0 | 0 | · | · | 49*
C[C@H](CO)N1C[C@H](C)[C@@H](CN(C)Cc2ccc(F)cc2)Oc2ncc(C3=CCCC3)cc2C1=O | · | 0 | 0 | · | · | 3
CN(C(=S)NCCN1CCOCC1)C(c1ccccc1)c1ccccc1 | 42* | 5 | 0 | 1 | -5 | ·

Source: PubChem BioAssay (Broad Institute)
